Published values of several laboratories.
Each line is one published result; the experiments were not run side by side.
Target: Tyrosine-protein kinase BTK (BTK, Homo sapiens, UniProt Q06187)

Compound | assay | setting | measurement | value
Cc1nn(C)cc1-c1nc2c(N3CCN(Cc4ccc(Cl)cc4)CC3)c(Cl)cnc2[nH]1 | binding, competition with immobilised ligand | 1 µM | remaining binding | 100%
N#CC1(c2ccccn2)CCN(Cc2cc(C(=O)O)c(=O)n3ccccc23)CC1 | cell-free assay, competition with immobilised ligand | 1 µM | remaining binding | 100%
O=c1[nH]c2ccccc2n1C1CCN(Cc2ccc(-c3[nH]c4cc5ncnc5cc4nc3-c3ccccc3)cc2)CC1 | cell-free assay | 0.5 µM | remaining signal | 98.4%
Nc1ncc(-c2nc(N3CCOCC3)nc(N3CCOCC3)n2)c(C(F)F)n1 | binding, competition with immobilised ligand | 10 µM | remaining binding | 26%
C#Cc1n[nH]c2c(-c3cn(C(C)c4ccccn4)c(=O)[nH]c3=O)cc(F)cc12 (centres unmarked) | enzyme activity, inhibitor | 1 µM | inhibition | 1.7%
Cn1cncc1[C@@](O)(COc1ccc(C#N)cc1-c1ccc(OC(F)(F)F)cc1)c1ccc(C#N)cc1 | cell-free assay, competition with immobilised ligand | 1 µM | remaining binding | 82%
COc1ncccc1-c1cnn2ccc(N3CCN(C(=O)OC(C)C)CC3)nc12 | binding, competition with immobilised ligand | 1 µM | remaining binding | 68%
CC(C)(C)c1cc(C=C(C#N)C#N)cc(Br)c1O | enzyme activity, inhibitor | 0.5 µM | remaining activity | 101%
